In test [1] the test system is HT-22. The test can be described thus: Neuroprotective activity against glutamate-induced toxicity in mouse HT22 cells at 10 to 20 uM up to 48 hrs by MTS assay. Format: functional, cell-based. Background: Formazan colour is commonly taken as a measure of viable cells.
Test [2] relates to HT-22. Nature of the test: Downregulation of GSK3 expression in mouse HT22 cells after 4 hrs by Western blot analysis. Format: functional, cell-based. Background: Immunoblotting shows a protein as a band on a membrane.
Test [3] addresses Cyclin-dependent kinase 7/ cyclin H (Homo sapiens, UniProt P50613). The test can be described thus: Inhibition of human recombinant CDK7/cyclin H expressed in insect cell using YSPTSPSYSPTSPSYSPTSPSKKKK as substrate and [gamma33P]ATP after 30 mins by scintillation counting. In outline:
(§1)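 Panel of purified kinases (recombinant from several species plus native enzymes), each assayed radiometrically over a range of inhibitor concentrations; IC50 in μM calculated from the dose-response curves.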

Test [4] has as its target Homeodomain-interacting protein kinase 1 (Homo sapiens, UniProt Q86Z02). The test can be described thus: Binding affinity to HIPK1.
Test [5] can be described thus: Inhibition of CK2 at 10 uM after 30 mins.
Test [6] deals with Dual specificity tyrosine-phosphorylation-regulated kinase 1A (Mus musculus, UniProt Q61214). The test can be described thus: Binding affinity to DYRK1A in mouse brain homogenate after 3 hrs by competition affinity chromatographic analysis. The test is classed as tissue-based. The method, boiled down:
(§2)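 Mouse brain lysate applied to a KinAffinity matrix of mixed immobilized broad-spectrum kinase inhibitors at highest loading density, with increasing concentrations of free inhibitor added. […] Separate titrations of the immobilized ligands gave BC50 values.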

Test [7] deals with Casein kinase II subunit alpha' (Mus musculus) (UniProt O54833). The test can be described thus: Binding affinity to CK2 alpha' subunit in mouse brain homogenate by Western blot analysis. Format: tissue-based. In outline: (§3)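 Bead pull-down from HT22 cell or mouse brain extracts, with ethanolamine beads lacking ligand as control. Specificity was tested by adding excess free inhibitor to the extracts before binding.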
Sequence of Casein kinase II subunit alpha' (Mus musculus) (O54833 whole entry): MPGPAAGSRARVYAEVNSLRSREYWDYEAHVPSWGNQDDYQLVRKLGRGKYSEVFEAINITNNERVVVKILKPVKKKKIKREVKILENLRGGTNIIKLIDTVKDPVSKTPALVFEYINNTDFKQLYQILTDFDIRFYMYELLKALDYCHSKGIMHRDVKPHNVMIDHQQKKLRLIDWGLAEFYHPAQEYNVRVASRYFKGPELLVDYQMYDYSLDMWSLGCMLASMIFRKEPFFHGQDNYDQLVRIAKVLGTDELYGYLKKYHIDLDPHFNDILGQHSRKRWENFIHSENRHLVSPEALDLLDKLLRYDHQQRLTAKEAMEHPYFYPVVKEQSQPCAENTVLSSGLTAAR

Test [8] concerns the target Serine/threonine-protein kinase pim-3 (Homo sapiens) (UniProt Q86V86). The test can be described thus: Inhibition of human recombinant His6-tagged PIM3 expressed in Sf21 cells using RSRHSSYPAGT as substrate at 10 uM after 30 mins.
In test [9] the target is Glycogen synthase kinase-3 alpha (Mus musculus) (UniProt Q2NL51). The test can be described thus: Binding affinity to GSK3alpha in mouse brain homogenate by Western blot analysis. Format: tissue-based. The method, boiled down:
as §3

The target in test [10] is 1-phosphatidylinositol 3-phosphate 5-kinase (Mus musculus, UniProt Q9Z1T6). The test can be described thus: Binding affinity to phosphatidylinositol-3-phosphate 5-kinase type 3 in mouse brain homogenate after 3 hrs by competition affinity chromatographic analysis. The test is classed as tissue-based. In outline: as §2
Test [11] deals with Dual specificity tyrosine-phosphorylation-regulated kinase 1A (Mus musculus) (UniProt Q61214). Nature of the test: Binding affinity to DYRK1A in mouse brain homogenate by Western blot analysis. The test is classed as tissue-based. In outline: as §3
A short description of test [12]: Inhibition of pig […] isolated from brain using RRKHAAIGpSAYSITA as substrate and [gamma33P]ATP after 30 mins by scintillation couting. Also on record: species or system Sus scrofa. The method, boiled down: as §1
In test [13] the target is Protein VAC14 homolog (Mus musculus, UniProt Q80WQ2). Nature of the test: Binding affinity to VAC14 in mouse brain homogenate after 3 hrs by competition affinity chromatographic analysis. The test is classed as tissue-based. The method, boiled down:
as §2

Test [14] in a line: Binding affinity to casein kinase 2.
The species named for test [15] is Mus musculus. The test can be described thus: Binding affinity to GSK3beta2 in mouse brain homogenate by Western blot analysis. Format: tissue-based. In outline:
as §3

The target in test [16] is Glycogen synthase kinase-3 beta (Homo sapiens, UniProt P49841). Nature of the test: Inhibition of human recombinant GSK3beta expressed in insect cells using YRRAAVPPSPSLSRHSSPHQ-phosphoS-EDEEE as substrate and [gamma33P]ATP after 30 mins by scintillation counting.
Sequence of Glycogen synthase kinase-3 beta (P49841 whole entry): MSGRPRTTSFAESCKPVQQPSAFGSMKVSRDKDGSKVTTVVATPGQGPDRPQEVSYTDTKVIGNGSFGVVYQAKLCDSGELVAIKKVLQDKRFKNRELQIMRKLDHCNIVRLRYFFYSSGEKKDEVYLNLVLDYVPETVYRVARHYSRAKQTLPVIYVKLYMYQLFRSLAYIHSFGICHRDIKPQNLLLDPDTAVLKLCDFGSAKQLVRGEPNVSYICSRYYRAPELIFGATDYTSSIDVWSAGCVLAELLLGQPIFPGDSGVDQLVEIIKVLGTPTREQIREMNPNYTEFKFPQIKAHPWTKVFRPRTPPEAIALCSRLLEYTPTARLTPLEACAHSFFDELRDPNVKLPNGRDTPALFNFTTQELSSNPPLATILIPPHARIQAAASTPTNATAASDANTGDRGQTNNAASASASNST
Test [17] deals with Serine/threonine-protein kinase pim-3 (Homo sapiens) (UniProt Q86V86). Nature of the test: Inhibition of human recombinant His6-tagged PIM3 expressed in Sf21 cells using RSRHSSYPAGT as substrate at 1 uM after 30 mins.
Test [18] has as its target STE20-like serine/threonine-protein kinase (Mus musculus, UniProt O54988). Nature of the test: Binding affinity to SLK1 in mouse brain homogenate after 3 hrs by competition affinity chromatographic analysis. The test is classed as tissue-based. The method, boiled down:
as §2

Test [19] deals with Dual specificity tyrosine-phosphorylation-regulated kinase 1A (Mus musculus) (UniProt Q61214). The test can be described thus: Binding affinity to DYRK1A in mouse HT22 cell lysate by Western blot analysis. The conditions noted are these: HT-22. Format: cell-free. The method, boiled down:
as §3

Test [20] has as its target Casein kinase II subunit beta (Mus musculus) (UniProt P67871). Nature of the test: Binding affinity to CK2 beta subunit in mouse brain homogenate by Western blot analysis. The test is classed as tissue-based. The method, boiled down: as §3
Test [21] deals with Casein kinase II subunit alpha (Mus musculus, UniProt Q60737). Nature of the test: Binding affinity to CSNK2A1 in mouse brain homogenate after 3 hrs by competition affinity chromatographic analysis. The test is classed as tissue-based. In outline:
as §2

In test [22] the test system is HT-22. The test can be described thus: Binding affinity to GSK3beta1 in mouse HT22 cell lysate by Western blot analysis. The test is classed as cell-free. The method, boiled down:
as §3

This note sets out measurements from ChEMBL document CHEMBL2176911 (J Med Chem, 2012).

Broadly, the IC50 is the point on the concentration scale where inhibition reaches its midpoint. Broadly, the Kd is the free concentration of one partner at which half of the binding sites on the other are occupied at equilibrium, for simple one-to-one binding. Lower therefore signals a tighter complex.

Activity calls are given as the source filed them. No cut-off for these calls is given here.

Sequence of Protein VAC14 homolog (Q80WQ2 whole entry): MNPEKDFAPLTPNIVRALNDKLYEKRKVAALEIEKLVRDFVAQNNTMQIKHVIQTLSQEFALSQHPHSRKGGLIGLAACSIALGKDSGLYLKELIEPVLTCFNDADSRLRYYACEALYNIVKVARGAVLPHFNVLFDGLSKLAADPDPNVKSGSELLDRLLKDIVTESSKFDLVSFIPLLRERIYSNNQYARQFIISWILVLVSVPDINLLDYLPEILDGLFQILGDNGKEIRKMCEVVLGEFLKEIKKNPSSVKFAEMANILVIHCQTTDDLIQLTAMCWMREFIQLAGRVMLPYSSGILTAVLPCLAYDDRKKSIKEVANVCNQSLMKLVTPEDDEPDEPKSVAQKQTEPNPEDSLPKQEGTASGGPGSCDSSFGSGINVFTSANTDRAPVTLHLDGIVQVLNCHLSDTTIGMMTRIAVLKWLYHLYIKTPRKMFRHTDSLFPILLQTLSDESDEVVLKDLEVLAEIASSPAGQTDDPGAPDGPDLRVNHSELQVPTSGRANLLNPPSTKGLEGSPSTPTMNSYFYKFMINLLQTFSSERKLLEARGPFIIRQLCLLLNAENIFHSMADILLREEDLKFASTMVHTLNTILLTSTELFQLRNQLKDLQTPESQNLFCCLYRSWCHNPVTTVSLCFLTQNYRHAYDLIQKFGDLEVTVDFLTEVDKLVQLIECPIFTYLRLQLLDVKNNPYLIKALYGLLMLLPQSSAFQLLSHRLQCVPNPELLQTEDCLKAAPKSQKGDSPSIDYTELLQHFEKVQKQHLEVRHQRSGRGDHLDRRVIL
Sequence of STE20-like serine/threonine-protein kinase (O54988 whole entry): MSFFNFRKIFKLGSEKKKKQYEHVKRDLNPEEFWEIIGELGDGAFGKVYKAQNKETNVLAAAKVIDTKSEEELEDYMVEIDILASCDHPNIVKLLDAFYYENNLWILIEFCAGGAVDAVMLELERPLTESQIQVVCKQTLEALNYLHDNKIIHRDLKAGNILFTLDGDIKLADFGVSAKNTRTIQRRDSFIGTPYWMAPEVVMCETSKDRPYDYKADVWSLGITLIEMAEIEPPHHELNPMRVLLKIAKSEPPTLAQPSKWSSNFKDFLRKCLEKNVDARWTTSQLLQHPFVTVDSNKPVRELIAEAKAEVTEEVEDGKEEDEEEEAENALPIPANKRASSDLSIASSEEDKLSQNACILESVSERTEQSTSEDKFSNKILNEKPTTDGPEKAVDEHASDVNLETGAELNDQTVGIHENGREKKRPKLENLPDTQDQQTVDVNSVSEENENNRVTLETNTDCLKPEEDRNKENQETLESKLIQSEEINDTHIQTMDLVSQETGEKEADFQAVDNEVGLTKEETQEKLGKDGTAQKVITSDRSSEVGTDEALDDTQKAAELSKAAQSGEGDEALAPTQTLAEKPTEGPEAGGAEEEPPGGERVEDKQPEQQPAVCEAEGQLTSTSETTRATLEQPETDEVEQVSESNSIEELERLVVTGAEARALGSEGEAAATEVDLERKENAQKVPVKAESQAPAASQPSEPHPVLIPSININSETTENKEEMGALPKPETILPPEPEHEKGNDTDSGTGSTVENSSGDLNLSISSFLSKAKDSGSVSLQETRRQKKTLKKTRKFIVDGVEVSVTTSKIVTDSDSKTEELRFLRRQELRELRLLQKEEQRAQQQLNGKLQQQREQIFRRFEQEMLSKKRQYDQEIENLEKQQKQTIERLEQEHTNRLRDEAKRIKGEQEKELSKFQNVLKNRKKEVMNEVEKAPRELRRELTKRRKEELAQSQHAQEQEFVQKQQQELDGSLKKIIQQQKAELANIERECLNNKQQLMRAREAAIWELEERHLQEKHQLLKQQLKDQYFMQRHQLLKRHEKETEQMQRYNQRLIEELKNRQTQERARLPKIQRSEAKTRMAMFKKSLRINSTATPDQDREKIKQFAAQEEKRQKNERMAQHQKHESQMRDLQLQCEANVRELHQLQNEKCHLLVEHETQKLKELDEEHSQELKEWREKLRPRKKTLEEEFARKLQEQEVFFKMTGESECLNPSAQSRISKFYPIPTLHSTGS
Sequence of Homeodomain-interacting protein kinase 1 (Q86Z02 whole entry): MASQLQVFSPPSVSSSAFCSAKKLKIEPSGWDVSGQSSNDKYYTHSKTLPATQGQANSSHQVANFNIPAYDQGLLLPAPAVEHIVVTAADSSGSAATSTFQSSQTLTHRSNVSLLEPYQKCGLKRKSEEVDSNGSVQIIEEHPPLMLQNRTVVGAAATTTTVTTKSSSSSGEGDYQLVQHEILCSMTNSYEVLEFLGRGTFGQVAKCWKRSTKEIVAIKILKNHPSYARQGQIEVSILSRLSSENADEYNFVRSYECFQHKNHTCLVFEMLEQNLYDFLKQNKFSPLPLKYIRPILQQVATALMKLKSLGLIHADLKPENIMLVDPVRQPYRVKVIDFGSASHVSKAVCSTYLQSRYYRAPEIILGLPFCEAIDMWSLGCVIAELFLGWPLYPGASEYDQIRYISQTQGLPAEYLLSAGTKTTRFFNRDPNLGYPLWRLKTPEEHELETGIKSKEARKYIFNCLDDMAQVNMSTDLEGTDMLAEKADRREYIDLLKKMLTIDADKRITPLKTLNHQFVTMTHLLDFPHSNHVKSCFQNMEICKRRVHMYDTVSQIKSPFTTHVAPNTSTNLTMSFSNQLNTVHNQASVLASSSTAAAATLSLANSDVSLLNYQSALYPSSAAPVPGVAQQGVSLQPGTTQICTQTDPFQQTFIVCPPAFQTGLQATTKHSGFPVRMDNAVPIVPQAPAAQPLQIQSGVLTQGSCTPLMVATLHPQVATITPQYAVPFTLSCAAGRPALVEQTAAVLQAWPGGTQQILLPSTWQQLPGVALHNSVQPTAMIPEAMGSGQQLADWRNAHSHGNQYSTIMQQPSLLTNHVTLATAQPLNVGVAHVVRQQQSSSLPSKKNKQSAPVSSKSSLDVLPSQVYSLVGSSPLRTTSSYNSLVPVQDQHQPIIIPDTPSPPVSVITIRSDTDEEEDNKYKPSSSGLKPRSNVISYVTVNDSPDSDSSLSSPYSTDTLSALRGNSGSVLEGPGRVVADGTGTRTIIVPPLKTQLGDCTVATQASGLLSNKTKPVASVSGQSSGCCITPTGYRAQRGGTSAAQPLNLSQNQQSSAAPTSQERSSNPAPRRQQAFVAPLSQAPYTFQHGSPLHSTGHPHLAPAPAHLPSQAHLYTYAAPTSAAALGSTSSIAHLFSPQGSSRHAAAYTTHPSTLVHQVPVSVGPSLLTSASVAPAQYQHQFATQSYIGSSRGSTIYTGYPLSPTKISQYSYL
Sequence of Casein kinase II subunit alpha (Q60737 whole entry): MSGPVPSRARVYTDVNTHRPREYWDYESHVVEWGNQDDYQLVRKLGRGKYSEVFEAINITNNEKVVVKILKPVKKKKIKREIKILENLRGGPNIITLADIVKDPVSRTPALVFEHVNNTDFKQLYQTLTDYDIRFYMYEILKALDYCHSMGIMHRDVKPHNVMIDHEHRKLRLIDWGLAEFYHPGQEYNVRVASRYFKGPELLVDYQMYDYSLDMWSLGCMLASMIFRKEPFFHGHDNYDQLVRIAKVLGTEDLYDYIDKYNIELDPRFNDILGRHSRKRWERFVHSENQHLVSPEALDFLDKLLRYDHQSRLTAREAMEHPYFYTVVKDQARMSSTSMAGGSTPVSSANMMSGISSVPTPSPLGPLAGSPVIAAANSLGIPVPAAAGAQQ
Sequence of Casein kinase II subunit beta (Mus musculus) (P67871 whole entry): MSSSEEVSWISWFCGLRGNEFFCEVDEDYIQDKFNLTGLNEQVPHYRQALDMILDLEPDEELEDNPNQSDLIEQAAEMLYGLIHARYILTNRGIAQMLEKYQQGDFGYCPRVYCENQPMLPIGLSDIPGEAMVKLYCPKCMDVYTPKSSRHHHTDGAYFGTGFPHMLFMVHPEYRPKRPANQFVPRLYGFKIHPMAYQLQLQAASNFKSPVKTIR

Take `O=C1NC(Nc2ccccc2)=N/C1=C\c1ccc2c(c1)OCO2`: the outcome in test [1], in [7], in test [9], in test [11], in test [14] and in test [15] was Active. Further, the result in test [19], in test [20] and in test [22] was Active. The outcome in [2] was inactive. The IC50 is over 10000 nM in test [3], 30000 nM in test [12] and 380 nM in test [16]. Moreover, the Kd in test [4] is 320 nM. The inhibition result in test [5], in [8] and in test [17] was “Active” each time. Also, the “Kd(free)” value in test [6] amounted to 65 nM; in [10], 6010 nM; in test [13], 15265 nM; in test [18] it was 21 nM; in test [21], 326 nM.
